From ChEMBL document CHEMBL4428033, “The Flavone Luteolin Inhibits Liver X Receptor Activation” (J Nat Prod, 2016)
Active and inactive are the calls of the source. The calls are words filed in the database; no cut-off is given here.

Legend:
Mus musculus [1] = experiment: Antihyperlipidemic activity in ethanol-induced steatosis C57BL/6 mouse model assessed as inhibition of serum triacylglycerol level at 50 mg/kg, po administered daily through oral gavage for 2 weeks by colorimetric method relative to control; assay type: functional; details: C57BL/6, po, 336 h
[2] = target: T1, Oxysterols receptor LXR-alpha (Homo sapiens) (UniProt Q13133); experiment: Transactivation of human LXR-alpha at 10 to 50 uM after 22 hrs by cell based luciferase reporter gene assay
T1 sequence (whole entry): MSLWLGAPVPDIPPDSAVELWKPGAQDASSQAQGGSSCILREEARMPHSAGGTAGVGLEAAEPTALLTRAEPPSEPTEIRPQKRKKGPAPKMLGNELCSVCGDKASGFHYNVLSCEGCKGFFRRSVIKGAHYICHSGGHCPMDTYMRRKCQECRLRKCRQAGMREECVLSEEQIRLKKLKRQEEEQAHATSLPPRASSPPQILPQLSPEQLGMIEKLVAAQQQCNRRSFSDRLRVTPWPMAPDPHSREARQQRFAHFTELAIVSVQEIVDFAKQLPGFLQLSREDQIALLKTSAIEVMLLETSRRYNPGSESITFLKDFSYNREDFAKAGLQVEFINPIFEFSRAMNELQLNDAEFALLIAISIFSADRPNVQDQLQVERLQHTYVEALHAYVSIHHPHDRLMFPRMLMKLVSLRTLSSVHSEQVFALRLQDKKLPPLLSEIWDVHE
Method in brief: (§1)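 Commercial LXRα or LXRβ luciferase reporter cells (nonhuman mammalian) kept in medium or given T0901317 0.01–10 μM, alone or with luteolin 10, 25 or 50 μM, for 22 h. Luminescence read per kit instructions, 500 ms read time. RLU plotted against log T0901317 concentration.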

[3] = target: T2, Oxysterols receptor LXR-beta (Homo sapiens) (UniProt P55055); experiment: Transactivation of human LXR-beta at 10 to 50 uM after 22 hrs by cell based luciferase reporter gene assay; method in brief: as §1
T2 sequence (whole entry): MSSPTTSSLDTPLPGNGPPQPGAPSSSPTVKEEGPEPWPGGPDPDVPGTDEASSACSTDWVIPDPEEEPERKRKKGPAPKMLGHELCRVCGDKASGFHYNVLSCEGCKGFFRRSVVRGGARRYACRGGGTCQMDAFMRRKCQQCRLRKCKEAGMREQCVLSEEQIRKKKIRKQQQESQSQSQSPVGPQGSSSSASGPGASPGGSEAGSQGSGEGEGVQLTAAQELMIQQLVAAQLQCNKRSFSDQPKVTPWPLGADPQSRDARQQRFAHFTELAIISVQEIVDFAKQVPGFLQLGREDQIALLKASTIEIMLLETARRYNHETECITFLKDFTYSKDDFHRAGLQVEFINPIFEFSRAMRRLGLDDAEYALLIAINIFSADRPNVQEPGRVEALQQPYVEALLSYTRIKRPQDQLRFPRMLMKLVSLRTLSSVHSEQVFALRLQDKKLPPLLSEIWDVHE

[4] = target: T2, Oxysterols receptor LXR-beta (Homo sapiens); experiment: Inhibition of T0901317-induced human LXR-beta transcriptional activity after 22 hrs by cell based luciferase reporter gene assay; method in brief: as §1
[5] = target: T3, Liver X receptor (Homo sapiens) (UniProt Q13133+P55055); experiment: Inhibition of T0901317-induced LXR-alpha/beta transactivation in human HepG2 cells assessed as reduction in SREBP-1c mRNA expression at 50 uM after 12 hrs by RT-PCR method; assay type: cell-based
Method in brief: (§2)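 HepG2 cells in low-glucose DMEM with 10% FBS, 37 °C, 5% CO2. Pretreated 1 h with T0901317 (0.01–10 μM, or 0.05 or 1 μM), or left in medium, then given luteolin 10, 25 or 50 μM for 12 h. Trizol RNA, SYBR-Green real-time RT-PCR for SREBP-1c, normalised to HPRT1. Pfaffl fold change versus medium control. Two independent experiments in duplicate, mean ± SEM.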

[6] = target: T4, Oxysterols receptor LXR-alpha/beta (Mus musculus, UniProt Q9Z0Y9+Q60644); experiment: Transactivation of LXR-alpha/beta in mouse RAW264.7 cells assessed as upregulation of ABCA1 mRNA expression at 10 to 50 uM after 3 hrs by RT-PCR method; assay type: cell-based; details: raw264.7, 3 h
T4 sequence (Q9Z0Y9 whole entry): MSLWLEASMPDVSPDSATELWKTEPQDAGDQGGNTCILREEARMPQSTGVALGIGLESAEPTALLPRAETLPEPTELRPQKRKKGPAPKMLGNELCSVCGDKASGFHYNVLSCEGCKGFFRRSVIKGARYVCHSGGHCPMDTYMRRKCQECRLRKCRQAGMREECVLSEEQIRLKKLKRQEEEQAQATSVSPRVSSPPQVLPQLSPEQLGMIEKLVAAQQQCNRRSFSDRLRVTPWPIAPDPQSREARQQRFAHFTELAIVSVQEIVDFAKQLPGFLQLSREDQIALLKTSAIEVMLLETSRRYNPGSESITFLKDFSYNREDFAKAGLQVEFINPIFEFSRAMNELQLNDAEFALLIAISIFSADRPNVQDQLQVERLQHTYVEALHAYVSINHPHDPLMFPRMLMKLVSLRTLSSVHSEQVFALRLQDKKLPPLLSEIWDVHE
T4 sequence (Q60644 whole entry): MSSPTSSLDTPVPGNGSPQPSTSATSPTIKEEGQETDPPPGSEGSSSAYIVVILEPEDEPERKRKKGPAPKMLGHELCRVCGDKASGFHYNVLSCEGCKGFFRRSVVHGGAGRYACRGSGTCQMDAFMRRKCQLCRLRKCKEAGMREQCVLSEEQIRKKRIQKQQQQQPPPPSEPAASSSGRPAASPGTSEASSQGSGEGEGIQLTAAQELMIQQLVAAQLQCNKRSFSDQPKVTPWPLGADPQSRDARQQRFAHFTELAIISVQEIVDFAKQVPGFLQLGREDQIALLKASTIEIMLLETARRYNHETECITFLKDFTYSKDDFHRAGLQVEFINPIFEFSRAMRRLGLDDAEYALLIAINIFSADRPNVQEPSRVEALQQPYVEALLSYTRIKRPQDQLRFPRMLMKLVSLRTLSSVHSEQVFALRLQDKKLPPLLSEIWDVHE
Method in brief: (§3)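 RAW 264.7 macrophages pretreated 1 h with T0901317 (0.01–10 μM, or 1 μM), or left in medium, then luteolin 10, 25 or 50 μM for 3 h. ABCA1 mRNA by SYBR-Green real-time RT-PCR, normalised to HPRT1. Pfaffl fold change versus medium control or the T0901317-treated sample. Three independent experiments in duplicate, mean ± SEM. One-way ANOVA with Dunnett's test.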

[7] = target: T1, Oxysterols receptor LXR-alpha (Homo sapiens); experiment: Inhibition of T0901317-induced human LXR-alpha transcriptional activity after 22 hrs by cell based luciferase reporter gene assay; method in brief: as §1
[8] = target: T5, Oxysterols receptor LXR-alpha/beta (Mus musculus) (UniProt Q9Z0Y9+Q60644); experiment: Inhibition of T0901317-induced LXR-alpha/beta transactivation in mouse RAW264.7 cells assessed as reduction in ABCA1 mRNA expression at 50 uM after 3 hrs by RT-PCR method relative to control; assay type: cell-based; method in brief: as §3
[9] = target: T3, Liver X receptor (Homo sapiens); experiment: Inhibition of T0901317-induced LXR-alpha/beta transactivation in human HepG2 cells assessed as reduction in SREBP-1c mRNA expression at 10 to 25 uM after 12 hrs by RT-PCR method; assay type: cell-based; method in brief: as §2
[10] = target: T1, Oxysterols receptor LXR-alpha (Homo sapiens); experiment: Inhibition of T0901317-induced human LXR-alpha transcriptional activity at 10 uM after 22 hrs by cell based luciferase reporter gene assay; method in brief: as §1
HepG2 [11] = experiment: Cytotoxicity against human HepG2 cells assessed as reduction in cell viability at 10 to 50 uM after 12 hrs by MTT assay; assay type: cell-based; details: hepg2, 12 h
Method in brief: (§4)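 Cells treated as in the RT-PCR assays (T0901317 pretreatment 1 h, then luteolin 10, 25 or 50 μM; 12 h for HepG2, 3 h for RAW 264.7). MTT added at 37 °C for 60 min (HepG2) or 15 min (RAW 264.7). Formazan dissolved in acidic 2-propanol and read at 570 nm, reference 620 nm.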

Liver X receptor = target: T6, Liver X receptor (Homo sapiens, UniProt Q13133+P55055); experiment: Transactivation of LXR-alpha/beta in human HepG2 cells assessed as upregulation of SREBP-1c mRNA expression at 10 to 50 uM after 12 hrs by RT-PCR method; assay type: cell-based; details: hepg2, 12 h; method in brief: as §2
T6 sequence (Q13133 whole entry): T1 sequence (whole entry)
T6 sequence (P55055 whole entry): T2 sequence (whole entry)

RAW264.7 = experiment: Cytotoxicity against mouse RAW264.7 cells assessed as reduction in cell viability at 10 to 50 uM after 3 hrs by MTT assay; assay type: cell-based; details: raw264.7, 3 h; method in brief: as §4
Mus musculus [12] = experiment: Antihyperlipidemic activity in ethanol-induced steatosis C57BL/6 mouse model assessed as inhibition of serum LDL cholesterol level at 50 mg/kg, po administered daily through oral gavage for 2 weeks by colorimetric method relative to control; assay type: functional; details: C57BL/6, po, 336 h
HepG2 [13] = experiment: Inhibition of T0901317-induced lipid accumulation in human HepG2 cells at 50 uM preincubated for 1 hr followed by T0901317 addition measured after 24 hrs by Oil Red-O dye based microscopic analysis; assay type: functional, cell-based
Method in brief: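 HepG2 cells preincubated 1 h with luteolin 25 or 50 μM, then T0901317 5 μM added for 24 h. Fixed in 4% paraformaldehyde for 20 min at room temperature. Stained with Oil Red-O (0.6% stock diluted 6:4 with water) for 45 min at room temperature, washed, then imaged by microscopy; absorbance recorded.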

[14] = target: T5, Oxysterols receptor LXR-alpha/beta (Mus musculus); experiment: Inhibition of T0901317-induced LXR-alpha/beta transactivation in mouse RAW264.7 cells assessed as reduction in ABCA1 mRNA expression at 10 uM after 3 hrs by RT-PCR method; assay type: cell-based; method in brief: as §3
[15] = target: T5, Oxysterols receptor LXR-alpha/beta (Mus musculus); experiment: Inhibition of T0901317-induced LXR-alpha/beta transactivation in mouse RAW264.7 cells assessed as reduction in ABCA1 mRNA expression at 25 uM after 3 hrs by RT-PCR method relative to control; assay type: cell-based; method in brief: as §3
[16] = target: T5, Oxysterols receptor LXR-alpha/beta (Mus musculus); experiment: Inhibition of T0901317-induced LXR-alpha/beta transactivation in mouse RAW264.7 cells assessed as reduction in ABCA1 mRNA expression after 3 hrs by RT-PCR method; assay type: cell-based; method in brief: as §3
[17] = target: T2, Oxysterols receptor LXR-beta (Homo sapiens); experiment: Inhibition of T0901317-induced human LXR-beta transcriptional activity at 10 uM after 22 hrs by cell based luciferase reporter gene assay; method in brief: as §1

O=c1cc(-c2ccc(O)c(O)c2)oc2cc(O)cc(O)c12 [LUTEOLIN]
inhibition in vivo at 50 mg/kg (Mus musculus [1]): 22% | Activity [2]: inactive | Activity [3]: inactive | inhibition [4]: Dose-dependent effect | inhibition [5]: Active | Activity [6]: Not Active | inhibition [7]: Dose-dependent effect | inhibition [8]: 64% | inhibition [9]: inactive | inhibition [10]: inactive | Activity (HepG2 [11]): Non-Toxic | Activity (Liver X receptor): Not Active | Activity (RAW264.7): Non-Toxic | inhibition in vivo at 50 mg/kg (Mus musculus [12]): 52% | inhibition (HepG2 [13]): Active | inhibition [14]: inactive | inhibition [15]: 41% | inhibition [16]: Dose-dependent effect | inhibition [17]: inactive
